The values below come from ChEMBL document CHEMBL3997774, “Identification of Picrasidine C as a Subtype-Selective PPARα Agonist” (J Nat Prod, 2016).

Type in all cases: cell-based
Series [1] deals with T1, Peroxisome proliferator-activated receptor alpha (Homo sapiens) (UniProt Q07869).
T1 sequence (whole entry): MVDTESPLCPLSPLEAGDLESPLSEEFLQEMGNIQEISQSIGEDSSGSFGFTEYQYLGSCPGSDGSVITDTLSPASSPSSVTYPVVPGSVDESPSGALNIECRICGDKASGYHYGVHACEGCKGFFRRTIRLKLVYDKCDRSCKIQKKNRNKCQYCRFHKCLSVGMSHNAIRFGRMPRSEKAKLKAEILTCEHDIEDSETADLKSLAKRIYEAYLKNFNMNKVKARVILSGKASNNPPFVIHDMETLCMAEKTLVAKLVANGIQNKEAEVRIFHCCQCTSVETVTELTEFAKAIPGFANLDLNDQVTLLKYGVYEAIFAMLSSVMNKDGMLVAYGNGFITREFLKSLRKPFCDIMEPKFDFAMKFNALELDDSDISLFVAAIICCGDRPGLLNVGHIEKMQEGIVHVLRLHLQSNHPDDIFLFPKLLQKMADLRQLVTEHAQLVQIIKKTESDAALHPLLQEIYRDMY
Description: Agonist activity at GAL4-DBD fused human PPARalpha-LBD (159 to 468 residues) expressed in human HepG2 cells at 10 uM after 24 hrs by dual luciferase reporter gene based mammalian one hybrid assay relative to control. The essentials:
(§1)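 HepG2 cells (DMEM, 10% FBS) transfected with GAL4-DBD/human PPAR-LBD expression vector (0.05 μg), GALRE-luc reporter (0.1 μg) and pGL4.74 Renilla (0.01 μg). After overnight incubation, 0.1–20 μM compound or 0.1% DMSO for 24 h. Dual-luciferase readout, firefly normalized to Renilla. Fold activation over solvent, four independent transfections (mean ± SD, n = 4).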

The target of series [2] is T1, Peroxisome proliferator-activated receptor alpha (Homo sapiens). The experiment in a line: Agonist activity at PPARalpha in human THP1 cells assessed as induction of ABCA1 mRNA expression at 20 uM in presence of MK-886 after 24 hrs by RT-qPCR analysis. The gist of the method: (§2)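 PMA-differentiated THP-1 cells (200 nM, 48 h) pretreated 1 h with MK-886 (200 μM), then given compound or 0.1% DMSO for 24 h. Target mRNA measured by SYBR RT-qPCR and normalized to β-actin. Fold induction over solvent, four experiments (mean ± SD, n = 4).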

The next series relates to HepG2. The experiment in a line: Cytotoxicity against human HepG2 cells assessed as reduction in cell viability at 10 uM after 24 hrs by MTS assay. As to conditions: hepg2, 24 h.
Series [3] concerns the target T1, Peroxisome proliferator-activated receptor alpha (Homo sapiens). Description: Agonist activity at PPARalpha in human THP1 cells assessed as induction of CPT-1 mRNA expression after 24 hrs by RT-qPCR analysis. The essentials:
(§3)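 THP-1 cells (RPMI-1640, 10% FBS) differentiated with 200 nM PMA for 48 h, then treated 24 h with compound (1, 10, 20 μM; reference 50 μM) or 0.1% DMSO. Total RNA extracted, reverse transcribed. SYBR qPCR, 40 cycles (98 °C 5 s, 55 °C 20 s, 72 °C 30 s). Normalized to β-actin mRNA. Fold over solvent, n = 4 (mean ± SD).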

Series [4] has the same target. The experiment in a line: Agonist activity at PPARalpha in human THP1 cells assessed as induction of ABCA1 mRNA expression after 24 hrs by RT-qPCR analysis. The gist of the method:
as §3

Series [5] deals with T2, Peroxisome proliferator-activated receptor delta (Homo sapiens) (UniProt Q03181).
T2 sequence (whole entry): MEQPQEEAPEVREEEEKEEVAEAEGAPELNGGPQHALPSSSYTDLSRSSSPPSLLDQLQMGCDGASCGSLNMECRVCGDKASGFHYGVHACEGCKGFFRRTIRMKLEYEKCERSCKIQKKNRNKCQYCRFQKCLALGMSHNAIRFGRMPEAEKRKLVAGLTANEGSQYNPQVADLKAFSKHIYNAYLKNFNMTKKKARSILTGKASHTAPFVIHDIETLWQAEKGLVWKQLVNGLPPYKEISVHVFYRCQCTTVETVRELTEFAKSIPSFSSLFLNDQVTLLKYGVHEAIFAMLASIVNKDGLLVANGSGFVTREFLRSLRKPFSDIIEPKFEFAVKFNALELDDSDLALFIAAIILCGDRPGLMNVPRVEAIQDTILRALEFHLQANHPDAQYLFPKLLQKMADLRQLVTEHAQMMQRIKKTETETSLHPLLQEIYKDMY
Description: Antagonist activity at GAL4-DBD fused human PPARbeta/delta-LBD (136 to 441 residues) expressed in human HepG2 cells assessed as inhibition of GW0742-induced receptor activation at 10 uM by luciferase reporter gene based mammalian one hybrid assay. The essentials: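 HepG2 cells transfected with GAL4/PPARβ/δ-LBD vector (0.05 μg), GALRE-luc (0.1 μg) and pGL4.74 (0.01 μg). Treated 24 h with 10 μM compound, 10 μM GW0742, or both together, vs 0.1% DMSO. Dual-luciferase, Renilla-normalized. Fold over solvent, four transfections (mean ± SD, n = 4).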

The subject of a further series is THP-1. The experiment in a line: Cytotoxicity against PMA-differentiated human THP1 cells assessed as reduction in cell viability at 10 uM after 24 hrs by MTS assay. As to conditions: thp-1, 24 h.
Series [6] addresses T1, Peroxisome proliferator-activated receptor alpha (Homo sapiens). Description: Agonist activity at GAL4-DBD fused human PPARalpha-LBD (159 to 468 residues) expressed in human HepG2 cells after 24 hrs by dual luciferase reporter gene based mammalian one hybrid assay relative to control. The gist of the method: as §1
Series [7] addresses T3, Peroxisome proliferator-activated receptor gamma (Homo sapiens, UniProt P37231).
T3 sequence (P37231 whole entry): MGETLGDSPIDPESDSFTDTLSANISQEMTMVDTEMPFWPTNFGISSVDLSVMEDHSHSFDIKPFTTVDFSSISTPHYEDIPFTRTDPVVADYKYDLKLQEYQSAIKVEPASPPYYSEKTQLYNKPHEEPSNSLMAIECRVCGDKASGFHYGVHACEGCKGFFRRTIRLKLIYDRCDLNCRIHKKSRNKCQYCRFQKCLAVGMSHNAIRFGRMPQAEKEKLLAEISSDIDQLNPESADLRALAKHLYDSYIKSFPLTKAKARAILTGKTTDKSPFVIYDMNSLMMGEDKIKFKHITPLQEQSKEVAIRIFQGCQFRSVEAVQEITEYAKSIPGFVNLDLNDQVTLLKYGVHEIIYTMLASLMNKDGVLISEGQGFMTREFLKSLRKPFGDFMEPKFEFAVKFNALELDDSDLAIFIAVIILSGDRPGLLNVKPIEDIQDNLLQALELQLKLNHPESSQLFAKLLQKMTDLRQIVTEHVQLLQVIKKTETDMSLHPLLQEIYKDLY
Description: Agonist activity at GAL4-DBD fused human PPARgamma-LBD (157 to 475 residues) expressed in human HepG2 cells at 0.1 to 20 uM after 24 hrs by luciferase reporter gene based mammalian one hybrid assay relative to control. The gist of the method: as §1

The target of series [8] is T1, Peroxisome proliferator-activated receptor alpha (Homo sapiens). Description: Agonist activity at PPARalpha in human THP1 cells assessed as induction of PDK4 mRNA expression after 24 hrs by RT-qPCR analysis. The essentials:
as §3

The target is the same in series [9]. Description: Agonist activity at PPARalpha in human THP1 cells assessed as induction of PDK4 mRNA expression at 20 uM in presence of MK-886 after 24 hrs by RT-qPCR analysis. The gist of the method: as §2
Series [10] shares this target. The experiment in a line: Agonist activity at PPARalpha in human THP1 cells assessed as induction of CPT-1 mRNA expression at 20 uM in presence of MK-886 after 24 hrs by RT-qPCR analysis. The gist of the method: as §2
The target is the same in series [11]. The experiment in a line: Agonist activity at PPARalpha in human THP1 cells assessed as induction of PPARalpha mRNA expression at 20 uM in presence of MK-886 after 24 hrs by RT-qPCR analysis. The essentials:
as §2

For series [12] the target is unchanged. Description: Agonist activity at full length human N-terminal Myc-tagged PPARalpha expressed in human HepG2 cells coexpressing RXRalpha assessed as transcriptional activation of PPRE at 10 uM incubated for 24 hrs by dual luciferase reporter gene assay. The essentials: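 HepG2 cells co-transfected with PPRE-luc reporter (0.1 μg), PPARα and RXRα expression vectors (0.05 μg each) and pGL4.74 (0.01 μg). Treated 24 h with test compound or 0.1% DMSO. Dual-luciferase readout, firefly/Renilla. Fold activation over solvent, four independent transfections (mean ± SD, n = 4).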

For series [13], the target named is T4, Peroxisome proliferator-activated receptor delta (Homo sapiens, UniProt Q03181).
T4 sequence (Q03181 whole entry): T2 sequence (whole entry)
Description: Agonist activity at GAL4-DBD fused human PPARbeta/delta-LBD (136 to 441 residues) expressed in human HepG2 cells at 0.1 to 20 uM after 24 hrs by luciferase reporter gene based mammalian one hybrid assay relative to control. The essentials: as §1

Series [14] deals with T1, Peroxisome proliferator-activated receptor alpha (Homo sapiens). The experiment in a line: Agonist activity at PPARalpha in human THP1 cells assessed as induction of PPARalpha mRNA expression after 24 hrs by RT-qPCR analysis. The essentials: as §3

SMILES strings stand for the structures. The source made the active and inactive calls. The rule behind the calls is not given here.

For the molecule `Cc1cccc(Nc2cc(Cl)nc(SCC(=O)O)n2)c1C`, in [1], the result was Active.
On to `COc1cccc2c1[nH]c1c(CCC(OC)C(=O)c3nccc4c3[nH]c3ccccc34)ncc(OC)c12` (configuration not stated) [PICRASIDINE C], for which the outcome in series [2], in series [9], in series [10] and in series [11] was inactive. The Activity entry in the series on HepG2 is “Non-Toxic”; in [3], “Dose-dependent effect”; in [4], “Dose-dependent effect”; with THP-1 it was “Non-Toxic”; in series [6], “Dose-dependent effect”; in series [7], “Not Active”. For the same molecule, the results for the Activity entry in series [8], in series [13] and in [14] were “Dose-dependent effect”, “Not Active” and “Dose-dependent effect”, respectively. Besides, the inhibition entry in series [5] is “inactive”. Also, the outcome in series [1] and in series [12] was Active.
